Published values of several laboratories.
Each line is one published result; the experiments were not run side by side.
Observed: metabolic stability
Host: human
Matrix: liver microsomes

Cc1cc(Nc2ccnc3ccc(-c4ccc(S(=O)(=O)N5CCOCC5)cc4)cc23)sn1 — microsomal CLint: 115 µL/min/mg
Fc1ccc(Nc2c(-c3ccccn3)nc3ccccn23)nc1 — microsomal CLint (3 µM; pH 7.4): 44 µL/min/mg
CN1CCN(c2nc(-c3ccccn3)nc3ccccc23)CC1 — microsomal CLint: < 1 µL/min/mg
CCOCCOc1ccnc2ccc(-c3ccc(S(=O)(=O)N4CCOCC4)cc3)cc12 — microsomal CLint: > 300 µL/min/mg
N#Cc1cccc(-c2nc(N3CCC(c4ccccn4)C3)c3ccccc3n2)c1 (centres unmarked) — microsomal CLint: 261 µL/min/mg
COc1cc2[nH]c(C)c(-c3ccc(COc4ccccc4)cc3)c(=O)c2cc1Cl — microsomal CLint (1 µM): 22 µL/min/mg
CN(c1ccc(F)cc1)c1c(-c2cccc(F)n2)nc2ccccn12 — microsomal CLint (3 µM; pH 7.4): 170 µL/min/mg
c1ccc(-c2nc(N3CCCCCC3)c3ccccc3n2)nc1 — microsomal CLint: 190 µL/min/mg
C[C@H](N)c1cc(Cl)ccc1Cn1c(=S)[nH]c(=O)c2[nH]ccc21 — microsomal CLint: < 3 µL/min/mg
COc1cc2[nH]c(C)c(-c3ccc(N4CCN(C)CC4)nc3)c(=O)c2cc1Cl — microsomal CLint (1 µM): 34 µL/min/mg
c1ccc(-c2nc3n(c2-c2cccnc2)CCC3)nc1 — microsomal CLint (3 µM; pH 7.4): 24 µL/min/mg
Cc1cccc(N2CCN(c3nc(-c4ccccn4)nc4ccccc34)CC2)n1 — microsomal CLint: 165 µL/min/mg
O=C(Nc1ccc2c(c1)B(O)OC2)Nc1ccc(F)c(C(F)(F)F)c1 — microsomal CLint: 13 µL/min/mg
COc1cc2[nH]c(C)c(-c3ccc(F)cc3)c(=O)c2cc1Cl — microsomal CLint (1 µM): 31 µL/min/mg
c1ccc(CN2CCN(c3nc(-c4ccccn4)nc4ccccc34)CC2)cc1 — microsomal CLint: 136 µL/min/mg
C[C@@H](C(=O)NC1Cc2ccccc2C1)c1ccccc1 — microsomal CLint (1 µM; 1 h): 105 µL/min/mg
Cn1cc(-c2nc(N3CCC(c4ccccn4)C3)c3ccccc3n2)cn1 (centres unmarked) — microsomal CLint: 118 µL/min/mg
COc1cc(OC)cc(-c2c(-c3ccccn3)nc3n2CCC3)c1 — microsomal CLint (3 µM; pH 7.4): 53 µL/min/mg
Cc1cc(Nc2ccnc3ccc(-c4ccc(S(=O)(=O)N5CCOCC5)cc4)cc23)on1 — microsomal CLint: 69.8 µL/min/mg
C=CCn1c(=O)c2cnc(Nc3ccc(N4CCN(C)CC4)cc3)nc2n1-c1cccc(C(C)(C)O)n1 — microsomal CLint: 17 µL/min/mg
Cc1cc(Nc2ccc(S(F)(F)(F)(F)F)cc2)n2nc(C(F)(F)F)nc2n1 — microsomal CLint (1 µM; pH 7.4): < 6 µL/min/mg
COc1ccc(Nc2nc(-c3ccccn3)nc3ccccc23)cc1 — microsomal CLint: 73 µL/min/mg
COc1ccc2nc(-c3cc(N(C)C)ccn3)c(Nc3ccc(F)cc3)n2c1 — microsomal CLint (3 µM; pH 7.4): 120 µL/min/mg
CCOC(=O)c1c(-c2cc(F)cc(OC)c2)[nH]c2cc(OC)c(F)cc2c1=O — microsomal CLint (19.8 µM; pH 7.4): 50 µL/min/mg
NC(=O)c1cccc(-c2nc(N3CCC(c4ccccn4)C3)c3ccccc3n2)c1 (centres unmarked) — microsomal CLint: 111 µL/min/mg
CC(C)(C)[Si](C)(C)OCCN(c1ccc(F)cc1)c1c(-c2ccccn2)nc2ccccn12 — microsomal CLint (3 µM; pH 7.4): > 300 µL/min/mg
